Yeast superoxide – reduction of superoxide in aged yeast, primary screen, HTS; S. cerevisiae aged cells, superoxide DHE fluorescence; stronger effect = lower value; superoxide response (% of plate mean), % at 10 µM; actives 0.18% (n = 330,000); AID 2690, 2010;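 active = superoxide response under a set limit, about three screen SD below normal, cut at about 65% in these data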;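 note: yeast aged for seven days with compound at 30 °C before DHE staining; 100% = average MFI of all compound-treated wells on the plate with controls excluded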
LANA-H2B inh – blockers of LANA interaction with H2A/H2B – biochemical, FP readout, HTS, primary screen. Protein LANA1 (Human herpesvirus 8 type P (isolate GK18)), Q9QR71. cell-free LANA-H2A/H2B peptide, fluorescence polarization. inhibition, % (no concentration beside the values). actives 0.6% (n = 320,000); in the data active = inhibition mostly above about 10%, no sharp cut-off; inactive = mostly below about 6.7%
proCasp3 act – activators of human procaspase-3 D3A mutant, primary screen, biochemical, absorbance, PC-3 D3A mutant, single concentration; Caspase-3 (Homo sapiens), P42574; recombinant procaspase-3 D3A, Ac-DEVD-pNA absorbance 405 nm; activation, % at 8.5 µM; actives 0.11% (n = 330,000); AID 463141, 2010;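 active = activation above the mean of all tested compounds plus 3 SD, cut at about 21% in these data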;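 note: 0% = DMSO alone and 100% = DMSO wells spiked with extra 5 µM PC-3 D3A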
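Test system: Procaspase-3 D3A mutant, all three cleavage aspartates alanine | Dosing: Single dose, 8.5 µM nominal compound, 0.8% DMSO | Schedule: 1 h preincubation, 2 h reaction | Technique: 405 nm absorbance of p-nitroaniline, reads at 0 and 120 min | Repeats: One well per compound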
ARFGAP1 inhibitor – inhibitors of rat ARFGAP1 GAP activity, primary screen, biochemical, fluorescence polarization, GDP tracer; inhibition, % at 16.5 µM; ADP-ribosylation factor GTPase-activating protein 1 (Rattus norvegicus), Q62848; actives 0.26% (n = 360,000); AID 651572, 2012; Arfgap1-stimulated ARF1 GTP hydrolysis, GDP FP detection;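 active = inhibition above a per-plate limit, mean inhibition of low control wells plus 3 SD, cut at about 25% in these data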;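 note: 0% = DMSO wells with enzyme and 100% = wells lacking Arfgap1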
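Repeats: one replicate per compound; assay system: rat Arfgap1 catalytic domain, aa 1-136; times: enzyme reaction 120 min at 25 °C after 20 min preincubation; detection: FP of antibody-bound GDP Alexa 633 tracer, ex 620/em 688 nm; benchmarks: high control wells lacking Arfgap1, low control full reaction with DMSO; reagent: human ARF1(Δ1-17)-GTP substrate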
ASAP1 GAP inh – inhibitors of human ASAP1 ArfGAP activity, primary screen, biochemical, fluorescence polarization; Arf-GAP with SH3 domain, ANK repeat and PH domain-containing protein 1 (Homo sapiens), …; ASAP1-stimulated ARF1 GTP hydrolysis, GDP FP detection; AID 624377, 2012; actives 0.19% (n = 360,000); inhibition, % at 16.5 µM; in the data active = inhibition above about 25%;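 note: 0% = vehicle with enzyme and substrate and 100% = no enzyme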
Target sequence (Q9ULH1 325-724 limits assumed): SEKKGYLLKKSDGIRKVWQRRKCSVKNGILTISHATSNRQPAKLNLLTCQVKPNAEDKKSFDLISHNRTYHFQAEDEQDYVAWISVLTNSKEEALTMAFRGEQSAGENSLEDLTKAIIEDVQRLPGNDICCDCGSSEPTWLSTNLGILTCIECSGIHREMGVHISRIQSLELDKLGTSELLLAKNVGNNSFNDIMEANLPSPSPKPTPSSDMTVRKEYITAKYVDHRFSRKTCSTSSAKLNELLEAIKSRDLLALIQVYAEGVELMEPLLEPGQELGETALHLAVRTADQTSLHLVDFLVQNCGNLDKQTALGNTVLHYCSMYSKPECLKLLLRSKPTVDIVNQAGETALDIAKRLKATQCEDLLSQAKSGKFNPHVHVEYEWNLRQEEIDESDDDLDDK
proCasp7 act – procaspase-7 activators, primary screen, counter-screen for procaspase-3 activator project, biochemical, absorbance, HTS, human; AID 463210, 2010; Caspase-7 (Homo sapiens), P55210; recombinant procaspase-7, Ac-DEVD-pNA absorbance 405 nm; D23A/D198A/D206A triple mutant, cannot self-cleave; scale: DMSO 0, 5 µM enzyme 100; activation, % at 8.5 µM; actives 0.093% (n = 330,000);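 active = percent activation above the screen-wide mean plus 3 SD, cut at about 25% in these data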
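System: Procaspase-7 triple mutant (PC-7 D3A); measure: % activation from two-timepoint absorbance difference, scaled to controls; times: 1 h compound preincubation, 2 h substrate cleavage, 25 °C; also added: Ac-DEVD-pNA substrate, 400 µM as added; measured by: Epi-absorbance of released pNA at 405 nm, two timepoints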
ASAP1 inh confirm – ASAP1 GAP activity inhibitors, confirmation, biochemical, fluorescence polarization, human, triplicate. shares compounds with ASAP1 GAP inh. ASAP1-stimulated Arf1 GTPase, GDP fluorescence polarization. inhibition, % at 16.5 µM. actives 37% (n = 620);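 active = mean inhibition over triplicates exceeds the hit threshold derived for the earlier primary screening run, cut at about 25% in these data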
* = called active by the depositor; . = not tested or not shown. Most compounds without a hit are left out; they make up all but 1.2% or so of the library.

SMILES | Yeast superoxide | LANA-H2B inh | proCasp3 act | ARFGAP1 inhibitor | ASAP1 GAP inh | proCasp7 act | ASAP1 inh confirm
CC(C)C(C(=O)NCc1ccccc1)N1CCN(CCN2CCOCC2)CC1 (stereo not drawn) | . | . | . | 6 | -9 | . | .
Cc1nnc2sc(-c3ccc(NC(=O)c4ccc(-c5ccc(Cl)cc5Cl)o4)cc3)nn12 | 99 | -4 | -6 | 20 | 112* | -2 | 55*
COc1ccccc1-c1nnc2sc(-c3ccc(N(C)C)cc3)nn12 | 119 | -4 | -3 | 16 | -9 | -20 | .
COc1ccc(NC(=O)C2=CC(c3ccc(C)cc3)=NS(=O)(=O)N2C)cc1OC | 91 | -4 | -1 | 3 | 25* | -5 | 13
Clc1ccc(Nc2ncnc3c2cnn3-c2ccccc2)cc1 | 103 | 9 | 8 | 5 | 2 | 3 | .
S=C(Nc1ccc2nsnc2c1)N1CCCCC1 | 82 | 7 | -8 | 22 | 25* | -5 | 0
CC1CCCC(C)N1C(=O)COC(=O)CCC(=O)c1ccc(F)cc1 (stereo not drawn) | 104 | 0 | -2 | -4 | 29* | 4 | 2
COc1ccc(C(=O)c2c(C)c3cc(C)ccc3n2CC(O)CN2CCOCC2)cc1 (stereo not drawn) | 94 | -15 | -3 | -8 | 26* | 5 | 1
COc1ccc(C(=O)N/N=C/c2cn[nH]c2-c2ccc(OC)cc2OC)cc1 | 102 | -10 | 0 | 4 | 29* | 3 | 19
Cc1ccc(C(=O)OCC(=O)NC2CCCC(C)C2C)s1 (stereo not drawn) | . | . | . | -3 | -8 | . | .
Cc1ccc(Cl)cc1Nc1nc(-c2sc(NC(=O)C(C)(C)C)nc2C)cs1 | 103 | 3 | -2 | 1 | 25* | -3 | 10
CS(=O)(=O)N1CCC(C(=O)N2CCN(C(c3ccccc3)c3ccccc3)CC2)CC1 | 100 | -3 | -2 | 2 | 8 | 4 | .
ClCc1ncc(-c2ccc(Cl)cc2)o1 | 91 | -1 | -1 | 0 | 1 | -6 | .
COc1ccc(C(=O)NC(C)c2ccc(-n3ccnc3)cc2)cc1[N+](=O)[O-] (stereo not drawn) | 107 | -5 | 3 | -4 | 25* | 3 | 12
COC(=O)c1cc(NC(=O)c2ccc(Cn3cc(Cl)cn3)o2)cc(C(=O)OC)c1 | 91 | 7 | 3 | 0 | 40* | 1 | 28*
COC(=O)[C@]12C[C@H](CC(=O)NCCCCc3ccccc3)C(=O)N(Cc3ccccc3)C1=C[C@H](C(C)C)O[C@@H]2C1CC1 | . | . | . | -5 | 1 | . | .
CCCn1c(=O)c2[nH]c(-c3ccc(OCC(=O)Nc4ccc(C#N)cc4)cc3)nc2n(CCC)c1=O | 99 | 0 | 0 | -21 | -4 | -2 | .
COc1ccc2c(c1)[n+](=O)c(C(C)=O)c(C)n2[O-] | 93 | 1 | 4 | 15 | -7 | 6 | .
COC(=O)c1ccccc1-c1ccc(C(c2c(C)[nH][nH]c2=O)c2c(C)[nH][nH]c2=O)o1 | 99 | -4 | -19 | 21 | 31* | -14 | 0
Cc1nc2nc[nH]n2c(=O)c1NS(C)(=O)=O | 98 | 3 | 1 | 1 | 26* | 4 | 4
